From PubChem BioAssay
An excerpt weighted towards active compounds, which were near 3.7% of everything screened.
MDM2 E3 inh: inhibitors of human Mdm2 E3 ubiquitin ligase; cell-based MDM2 ubiquitination luciferase reporter, 2 h; 0 = plate control, 100 = twice control, blank-subtracted; signal enhancement, % at 5 µM; 210,000 tested, 0.11% active; AID 1230;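 active = signal enhancement of 30% or more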;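 note: luminescence tracks abundance of the self-degrading MDM2-luciferase fusion protein; higher signal means inhibition of MDM2 E3 ligase activity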
Target sequence (Q00987 whole entry, looked up, the tested form may be a part): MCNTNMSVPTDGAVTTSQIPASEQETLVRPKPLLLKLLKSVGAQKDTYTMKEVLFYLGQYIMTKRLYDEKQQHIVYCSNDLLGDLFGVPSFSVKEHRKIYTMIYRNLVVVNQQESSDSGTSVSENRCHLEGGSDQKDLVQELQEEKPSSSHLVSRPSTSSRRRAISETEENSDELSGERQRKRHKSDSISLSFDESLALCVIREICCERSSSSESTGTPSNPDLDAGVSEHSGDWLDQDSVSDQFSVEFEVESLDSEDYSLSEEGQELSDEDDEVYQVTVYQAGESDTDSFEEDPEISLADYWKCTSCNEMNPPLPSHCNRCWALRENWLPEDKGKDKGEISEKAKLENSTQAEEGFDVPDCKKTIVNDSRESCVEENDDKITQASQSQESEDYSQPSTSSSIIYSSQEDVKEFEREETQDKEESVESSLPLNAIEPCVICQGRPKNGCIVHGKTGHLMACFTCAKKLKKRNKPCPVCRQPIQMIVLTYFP
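Assay system: stable mammalian line carrying autodegrading MDM2–luciferase fusion reporter; amount: 2000 cells seeded into each well; buffer or medium: DMEM; benchmarks: plate control and blank wells; signal: luciferase luminescence; timing: 2 h compound exposure at 37 °C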
Dynein transport: dynein cargo transport inhibition | 3617.4 mouse cells, GR-EGFP nuclear translocation imaging; test concentration mostly 20 µM; stimulated with dexamethasone, 1 µM; active compounds read low | z-score, hits read low | 220,000 tested, 0.47% active | AID 1381;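 active = plate z-score of nuclear minus cytoplasmic receptor signal below a set negative limit, without overly bright fluorescence or cell loss, cut at about -3.5 in these data, passing the limit was not always enough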;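 note: z-score of nuclear minus cytoplasmic ring GR-EGFP intensity difference per well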
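Also added – dexamethasone, 1.0 µM final · Buffer or medium – tet-free, stripped-serum medium · Schedule – induction 48 h, compound 1 h, agonist 30 min · Detection – formaldehyde fixation, Hoechst nuclear stain, 10x automated fluorescence imaging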
Beta2AR agonist: agonists of human beta-2 adrenergic receptor inducing internalization | P07550 | Am2.2-beta2AR cells, FAP receptor internalization, flow cytometry | response, % (no concentration beside the values) | 340,000 tested, 0.43% active;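 active = response above a set limit, near 3 SD of response in nonfluorescent compounds, cut at about 42% in these data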
UPR CHOP act: activators of apoptotic arm of unfolded protein response (CHOP); CHO-CHOP luciferase reporter, UPR activation, luminescence; percent of tunicamycin response over DMSO baseline; activation, % at 10 µM; 330,000 tested, 0.34% active; AID 449763;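 active = at 10 µM dose, activation of 40% or more, normalized to positive control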
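Assay system: CHO cells with stable CHOP pathway luciferase reporter; Buffer or medium: F12 plus 10% serum; Times: 16-18 h cell attachment, then 6 h compound exposure, 37 °C; Signal: luciferase luminescence; Read-out basis: percent activation relative to tunicamycin control; Control set: tunicamycin high control, DMSO low control.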
UPR XBP1 act: activators of adaptive arm of unfolded protein response (XBP1); CHO-XBP1 luciferase reporter, IRE1-XBP1 UPR activation, luminescence; percent of tunicamycin response, DMSO as zero; activation, % at 20 µM; 330,000 tested, 0.33% active; AID 463104;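 active = versus positive control, 20 µM dose yields 30% or more activation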
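Material: CHO-XBP1 cells stably carrying IRE1-XBP1-driven luciferase reporter / Amount: 1000 cells per well / Compound: 20 µM, 1% DMSO / Times: 6 h treatment, 37 °C / Detection: luciferase luminescence / Measure: % activation of reporter signal versus tunicamycin and DMSO controls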
Mdm2 MdmX PPI: human Mdm2/MdmX binding inhibition; O15151+Q00987; SaOS-2 split-luciferase Mdm2/MdmX complementation, luminescence; inhibition, % at 8 µM; 330,000 tested, 3% active; AID 485346;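 active = inhibition of at least 50% at 8 µM in the primary screen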
Mdm2-MdmX conf: confirmation of human Mdm2/MdmX interaction inhibitors | inhibition, % at 8 µM | shares compounds with Mdm2 MdmX PPI | AID 489028 | Mdm2-MdmX binding, luminescent assay | 10,000 tested, 55% active; in the data active = inhibition above about 40%
Full FLuc ctr: counter-screen for Mdm2/MdmX inhibitors: full-length luciferase. inhibition, % at 8 µM. 6,200 tested, 77% active. shares compounds with Mdm2 MdmX PPI. SaOS-2 full-length luciferase counterscreen, luminescence;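 active = mean inhibition at 8 µM reaching about 37%, which flags the compound as non-specific, limit read from the data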;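 note: p53-null SaOS-2 cells with luciferase driven by a doxycycline-inducible promoter; compound on cells about two nights before reading with doxycycline added after day one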
Hits are given with their value.

What do the screens show for `CCOc1cccc(CNCCO)c1OCc1ccc(Cl)cc1`?
MDM2 E3 inh: inactive; Dynein transport: inactive; Beta2AR agonist: inactive; UPR CHOP act: inactive; UPR XBP1 act: inactive; Mdm2 MdmX PPI: inactive

Results for COC(=O)c1cnn(-c2nc(-c3ccccc3)cs2)c1N ?
Beta2AR agonist: inactive; UPR CHOP act: inactive; UPR XBP1 act: inactive; Mdm2 MdmX PPI: inactive

What do the screens show for `C/C(=C\c1ccc(C(=O)O)cc1)c1ccc2c(c1)C(C)(C)CCC2(C)C`?
Beta2AR agonist: inactive; UPR CHOP act: inactive; UPR XBP1 act: inactive; Mdm2 MdmX PPI: 58.0; Mdm2-MdmX conf: 51.9; Full FLuc ctr: 43.6

How did O=C(c1cccc(N2CCNC2=O)c1)N1CCCC(Nc2cccc(F)c2)C1 (stereo unspecified) do in these assays?
Beta2AR agonist: inactive; UPR CHOP act: inactive; UPR XBP1 act: inactive; Mdm2 MdmX PPI: inactive

Results for CC(NS(=O)(=O)c1cc(C(F)(F)F)ccc1Cl)C(=O)N(C)C1CCN(C)CC1 (stereo unspecified) ?
Beta2AR agonist: inactive; UPR CHOP act: inactive; UPR XBP1 act: inactive; Mdm2 MdmX PPI: inactive

What do the screens show for `Cc1[nH]c2ccccc2c1/C=N/Nc1nc(Nc2ccc(F)cc2)nc(N2CCOCC2)n1`?
MDM2 E3 inh: inactive; Dynein transport: inactive; Beta2AR agonist: inactive; UPR CHOP act: inactive; UPR XBP1 act: inactive; Mdm2 MdmX PPI: 86.7; Mdm2-MdmX conf: inactive; Full FLuc ctr: 100.9

How did COc1cc(-c2nc(-c3ccc(NC(=O)c4ccc5c(c4)OCO5)cc3)no2)cc(OC)c1OC do in these assays?
MDM2 E3 inh: inactive; Dynein transport: inactive; Beta2AR agonist: inactive; UPR CHOP act: inactive; UPR XBP1 act: inactive; Mdm2 MdmX PPI: 83.0; Mdm2-MdmX conf: 77.0; Full FLuc ctr: 43.8

Results for OC(COCc1cccs1)CN1CCN(c2cccc(C(F)(F)F)c2)CC1 (stereo unspecified) ?
MDM2 E3 inh: inactive; Dynein transport: inactive; Beta2AR agonist: inactive; UPR CHOP act: inactive; UPR XBP1 act: inactive; Mdm2 MdmX PPI: inactive

How did Cc1c(Cl)ccc2c(C(=O)NCCN3CCCCC3)cc(-c3ccccn3)nc12 do in these assays?
MDM2 E3 inh: inactive; Dynein transport: inactive; Beta2AR agonist: inactive; UPR CHOP act: inactive; UPR XBP1 act: inactive; Mdm2 MdmX PPI: inactive; Mdm2-MdmX conf: inactive; Full FLuc ctr: 60.6

What do the screens show for `COc1ccc(Nc2nc(-c3ccccc3)nc3ccccc23)c(OC)c1`?
MDM2 E3 inh: inactive; Dynein transport: inactive; Beta2AR agonist: inactive; UPR CHOP act: inactive; UPR XBP1 act: inactive; Mdm2 MdmX PPI: inactive

Results for COC(C(=O)Nc1ccnn1C1CCN(Cc2ccc(Cl)s2)CC1)c1ccccc1 (stereo unspecified) ?
Beta2AR agonist: inactive; UPR CHOP act: inactive; UPR XBP1 act: inactive; Mdm2 MdmX PPI: inactive

How did O=C(Cc1ccc(S(=O)(=O)N2CCOCC2)s1)Nc1cc(C(F)(F)F)ccc1N1CCCC1 do in these assays?
Beta2AR agonist: inactive; UPR CHOP act: inactive; UPR XBP1 act: inactive; Mdm2 MdmX PPI: inactive

How did Cc1cc(/C=C2\SC(=Nc3ccccc3)NC2=O)c(C)n1-c1ccc(S(N)(=O)=O)cc1 do in these assays?
MDM2 E3 inh: inactive; Dynein transport: inactive; Beta2AR agonist: inactive; UPR CHOP act: inactive; UPR XBP1 act: inactive; Mdm2 MdmX PPI: 61; Mdm2-MdmX conf: 50; Full FLuc ctr: 57

What do the screens show for `CN(Cc1ccccc1)C(=O)c1ccc(NC(=O)C2CCN(C(=O)OC(C)(C)C)CC2)cc1`?
Beta2AR agonist: inactive; UPR CHOP act: inactive; UPR XBP1 act: inactive; Mdm2 MdmX PPI: 76; Mdm2-MdmX conf: 59; Full FLuc ctr: inactive

Results for COc1ccc(C(NC(C)=O)c2cc(Cl)c3cccnc3c2O)cc1OC (stereo unspecified) ?
MDM2 E3 inh: inactive; Dynein transport: inactive; Beta2AR agonist: inactive; UPR CHOP act: inactive; UPR XBP1 act: inactive; Mdm2 MdmX PPI: 68; Mdm2-MdmX conf: 76; Full FLuc ctr: 40

Results for COc1ccc(C[C@H]2CN3C(=NC[C@@H]3Cc3ccc(O)cc3)N2C[C@H](C)NC(=O)c2ccc(C)c(Br)c2)cc1 ?
MDM2 E3 inh: inactive; Dynein transport: inactive; Beta2AR agonist: inactive; UPR CHOP act: inactive; UPR XBP1 act: inactive; Mdm2 MdmX PPI: 86.3; Mdm2-MdmX conf: inactive
